From ChEMBL document CHEMBL2384950, “2-(3-Fluoro-4-methylsulfonylaminophenyl)propanamides as potent TRPV1 antagonists: structure activity relationships of the 2-oxy pyridine C-region” (Eur J Med Chem, 2013)

Experiments:
[1] = target: T1, Transient receptor potential cation channel subfamily V member 1 (Homo sapiens, UniProt Q8NER1); test: Antagonist activity at human TRPV1 expressed in CHOK1 cells assessed as inhibition of capsaicin-induced activity by FLIPR assay; type: cell-based, CHO-K1
[2] = target: T1, Transient receptor potential cation channel subfamily V member 1; test: Antagonist activity at human TRPV1 expressed in CHOK1 cells assessed as inhibition of pH 6 to 6.3-induced activity by FLIPR assay; type: cell-based, CHO-K1
[3] = target: T1, Transient receptor potential cation channel subfamily V member 1; test: Antagonist activity at human TRPV1 expressed in CHOK1 cells assessed as inhibition of N-arachidonoyldopamine-induced activity after 5 mins by FLIPR assay; type: cell-based, CHO-K1
Mus musculus [4] = test: Analgesic activity in NMRI mouse assessed as inhibition of formalin-induced nociceptive response at 0.1 mg/kg, po mesaured for 21 to 24 mins relative to control; type: functional
Summary of the method: (§1)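 Oral dosing in mice, randomized dose and vehicle groups, 10 animals per group, vehicle control each study. 20 μl 1% formalin in 0.9% NaCl injected subcutaneously into dorsal right hind paw. Time spent licking and biting the injected paw counted 21–24 min post-formalin. Reported as % inhibition (mean ± SEM) versus vehicle; Kruskal–Wallis test.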

Mus musculus [5] = test: Analgesic activity in NMRI mouse assessed as inhibition of formalin-induced nociceptive response at 0.3 mg/kg, po mesaured for 21 to 24 mins relative to control; type: functional; summary of the method: as §1
[6] = target: T1, Transient receptor potential cation channel subfamily V member 1; test: Antagonist activity at human TRPV1 expressed in CHOK1 cells assessed as inhibition of heat 45 degC-induced activity after 5 mins by FLIPR assay; type: cell-based, CHO-K1

T1 sequence (Q8NER1 whole entry): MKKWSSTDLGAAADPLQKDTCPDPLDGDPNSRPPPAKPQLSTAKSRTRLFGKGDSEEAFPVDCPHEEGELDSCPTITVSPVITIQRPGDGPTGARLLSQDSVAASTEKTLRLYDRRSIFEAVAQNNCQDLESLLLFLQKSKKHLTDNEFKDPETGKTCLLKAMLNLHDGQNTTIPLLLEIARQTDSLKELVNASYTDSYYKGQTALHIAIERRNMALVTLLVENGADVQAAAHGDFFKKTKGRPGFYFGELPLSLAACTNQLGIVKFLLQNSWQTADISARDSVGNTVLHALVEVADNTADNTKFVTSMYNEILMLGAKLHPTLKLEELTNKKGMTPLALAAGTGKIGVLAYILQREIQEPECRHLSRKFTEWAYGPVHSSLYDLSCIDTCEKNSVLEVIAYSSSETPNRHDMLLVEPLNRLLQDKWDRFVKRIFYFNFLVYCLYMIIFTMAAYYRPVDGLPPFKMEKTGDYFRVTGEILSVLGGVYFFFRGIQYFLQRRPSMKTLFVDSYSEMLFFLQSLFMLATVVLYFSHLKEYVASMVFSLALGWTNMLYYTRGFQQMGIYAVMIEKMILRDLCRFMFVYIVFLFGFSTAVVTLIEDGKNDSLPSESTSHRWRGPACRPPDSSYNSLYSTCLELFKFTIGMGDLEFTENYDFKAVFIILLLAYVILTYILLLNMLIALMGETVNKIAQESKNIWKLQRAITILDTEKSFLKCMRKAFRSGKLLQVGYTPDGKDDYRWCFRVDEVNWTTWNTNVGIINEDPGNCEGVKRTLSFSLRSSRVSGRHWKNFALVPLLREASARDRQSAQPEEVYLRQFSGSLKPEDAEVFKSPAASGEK

Ki [1] | IC50 [2] | Compound | also measured
0.3 nM | 5.1 nM | CC(C(=O)NCc1ccc(C(F)(F)F)nc1OC[C@@H]1C[C@H]1C)c1ccc(NS(C)(=O)=O)c(F)c1 (stereo not given in full) | –
– | > 10000 nM | CCC(CC)Oc1nc(C(F)(F)F)ccc1CNC(=O)C(C)c1ccc(NS(C)(=O)=O)c(F)c1 (stereo not given) | –
– | 174 nM | CC1CC(C)CC(Oc2nc(C(F)(F)F)ccc2CNC(=O)C(C)c2ccc(NS(C)(=O)=O)c(F)c2)C1 (stereo not given) | –
2.6 nM | 114 nM | CC(C(=O)NCc1ccc(C(F)(F)F)nc1OCc1cc(Cl)cc(Cl)c1)c1ccc(NS(C)(=O)=O)c(F)c1 (stereo not given) | –
– | > 10000 nM | CC(C(=O)NCc1ccc(C(F)(F)F)nc1OCC1CCNCC1)c1ccc(NS(C)(=O)=O)c(F)c1 (stereo not given) | –
– | > 10000 nM | CC(C(=O)NCc1ccc(C(F)(F)F)nc1OC1CCNCC1)c1ccc(NS(C)(=O)=O)c(F)c1 (stereo not given) | –
– | – | CC(C(=O)NCc1ccc(C(F)(F)F)nc1OCc1ccccc1)c1ccc(NS(C)(=O)=O)c(F)c1 (stereo not given) | Ki [3]: 0.001 nM; inhibition in vivo at 0.1 mg/kg (Mus musculus [4]): 41.8%; inhibition in vivo at 0.3 mg/kg (Mus musculus [5]): 54.1%; IC50 [6]: 52.3 nM
2.6 nM | 653 nM | COc1ccc(COc2nc(C(F)(F)F)ccc2CNC(=O)C(C)c2ccc(NS(C)(=O)=O)c(F)c2)cc1 (stereo not given) | –
4.9 nM | 95 nM | CC(C(=O)NCc1ccc(C(F)(F)F)nc1OCc1cccc(Cl)c1)c1ccc(NS(C)(=O)=O)c(F)c1 (stereo not given) | –
– | – | CC(C)COc1nc(C(F)(F)F)ccc1CNC(=O)C(C)c1ccc(NS(C)(=O)=O)c(F)c1 (stereo not given) | Ki [3]: 0.29 nM; inhibition in vivo at 0.1 mg/kg (Mus musculus [4]): 63.4%; inhibition in vivo at 0.3 mg/kg (Mus musculus [5]): 60.8%; IC50 [6]: 67.5 nM
44.5 nM | 1990 nM | CC(C(=O)NCc1ccc(C(C)(C)C)cc1)c1ccc(NS(C)(=O)=O)c(F)c1 (stereo not given) | –
50 nM | – | CCOCCOc1nc(C(F)(F)F)ccc1CNC(=O)C(C)c1ccc(NS(C)(=O)=O)c(F)c1 (stereo not given) | –
– | – | CC1CCN(c2nc(C(F)(F)F)ccc2CNC(=O)C(C)c2ccc(NS(C)(=O)=O)c(F)c2)CC1 (stereo not given) | Ki [3]: 0.23 nM; IC50 [6]: 4.5 nM
0.5 nM | 27.6 nM | CC(C(=O)NCc1ccc(C(F)(F)F)nc1OCCc1ccccc1)c1ccc(NS(C)(=O)=O)c(F)c1 (stereo not given) | –
1 nM | 93 nM | CC(C(=O)NCc1ccc(C(F)(F)F)nc1OCc1cc(F)cc(F)c1)c1ccc(NS(C)(=O)=O)c(F)c1 (stereo not given) | –
49 nM | – | COCCOc1nc(C(F)(F)F)ccc1CNC(=O)C(C)c1ccc(NS(C)(=O)=O)c(F)c1 (stereo not given) | –
0.8 nM | 69 nM | CC(C(=O)NCc1ccc(C(F)(F)F)nc1OCc1cccc(F)c1)c1ccc(NS(C)(=O)=O)c(F)c1 (stereo not given) | –
0.5 nM | – | CCCCC(CCC)Oc1nc(C(F)(F)F)ccc1CNC(=O)C(C)c1ccc(NS(C)(=O)=O)c(F)c1 (stereo not given) | –

Compound | Ki [1] | IC50 [2] | also measured
CC(C(=O)NCc1ccc(C(F)(F)F)nc1OCCC1CCCCN1C(=O)OC(C)(C)C)c1ccc(NS(C)(=O)=O)c(F)c1 (stereo not given) | 0.3 nM | 16.6 nM | –
